As a reminder, the IC50 is the concentration that gives 50% inhibition. By Kd is commonly meant a measure of binding affinity in units of concentration.

Here are results for 6 compounds from PMC2765518 (Journal of medicinal chemistry, 2009).

Series [1] relates to TGR1 knockout cells with over-expressed HMGA1b (KO+HMG). The experiment in a line: Growth inhibition of TGR1 knockout cells with over-expressed HMGA1b. It counts as cell-based, rat. Particulars: cells lacking c-Myc; compared with HL60 and TGR1.
The test system of a further series is HL60 cells. The experiment in a line: HL60 cell growth inhibition. It counts as cell-based. Particulars: for Inhibition in HL60 cells: higher levels of c-Myc. The method, boiled down: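 Test compound added to HL60 cells across a dose range, and growth followed over several days. IC50 taken from the dose-response profile on day 5 after compound addition. For the selectivity comparison, TGR1 normal rat fibroblasts and TGR1 knockout cells over-expressing HMGA1b (KO+HMG) were tested alongside.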

A further series deals with c-Myc (353–437) monomer (Homo sapiens, UniProt P01106). Kind of series: Fluorescence polarization competition against 1 for c-Myc binding. The method, boiled down: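 Fluorescence polarization of an intrinsically fluorescent parent Myc-Max disruptor used as probe; polarization rises when the probe binds the c-Myc (353–437) monomer. Test compound was titrated to displace the probe, and the data fitted to a competition constant (Kcomp). Affinity is Kcomp multiplied by the probe–c-Myc(353–437) dissociation constant. Run in triplicate.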
c-Myc (353–437) monomer, sequence (P01106 368-452): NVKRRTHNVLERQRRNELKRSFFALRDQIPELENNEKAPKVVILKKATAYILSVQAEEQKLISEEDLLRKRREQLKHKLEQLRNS
On the technique in general: Fluorescence polarisation rises when a labelled molecule tumbles more slowly, as on binding a larger partner.

In another series the target is c-Myc-Max(S) heterodimer (Homo sapiens, UniProt P01106). Kind of series: Circular dichroism assay of c-Myc-Max dimer disruption. It counts as biochemical. The method, boiled down:
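Circular dichroism of an equimolar c-Myc/Max(S) mixture, each at 1.5 µM, with helical content from ellipticity at 222 nm. Dimer disruption lowers helicity. Test compound was titrated and the data fitted to a competition constant (Kcomp). Kcomp multiplied by the independently determined c-Myc-Max dissociation constant gives the affinity for the c-Myc monomer, assuming monomer-only binding. Run in triplicate.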

The conditions of series [2]: cited from earlier work.

c-Myc-Max(S) heterodimer, sequence (P01106 368-452, one chain of several): as the sequence (P01106 368-452) above

On to `Cc1ccc(C)c(OCN2Cc3ccccc3C2C=O)c1` (stereo not drawn) [compound 6], for which the “Effect on growth of KO+HMG cells” value in series [1] is listed as “least effect”. Further, in the series with HL60 cells, the “Inhibition in HL60 cells” value is listed as “very good inhibition”. Besides, in the series with HL60 cells (Homo sapiens, HL-60, 120 h, read-out: IC50 on HL60 cell growth), the concentration for half-maximal inhibition (IC50) was determined as 16.7 µM.

Consider `O=C(CCN1C(=O)c2ccccc2C1=O)N1CCCCC1` [compound 2], for which the results for the Kd at c-Myc (353–437) monomer and at c-Myc-Max(S) heterodimer were 2.5 µM and 10 µM, respectively.

In the case of `CCc1ccc(N2CC(C(=O)OC)CC2=O)cc1` (stereo not drawn) [compound 3], the Kd on c-Myc (353–437) monomer turned out to be 40 µM; on c-Myc-Max(S) heterodimer, 25 µM.

As to `CCc1ccc(/C=C2\SC(=S)NC2=O)cc1` [compound 1, [Z,E]-5-[4-ethylbenzylidine]-2-thioxothiazolidin-4-one], the Metabolism and clearance result in series [2] is “extensive metabolism and rapid clearance”.

For the compound `CC(C)c1ccc(OCC(=O)Nc2nc3ccccc3s2)cc1` [compound 4], the Kd at c-Myc (353–437) monomer is 18 µM; at c-Myc-Max(S) heterodimer, 19 µM.

Consider `CCc1ccc(OCC(=O)Nc2ccc(C)cc2Br)cc1` [compound 5], for which the results for the Kd at c-Myc (353–437) monomer and at c-Myc-Max(S) heterodimer were 70 µM and 45 µM, respectively. For the same compound, the “Effect on growth of KO+HMG cells” value in series [1] was “least effect”. The “Inhibition in HL60 cells” value with HL60 cells is given as “very good inhibition”. Besides, the “Selectivity for HL60 cells” value with HL60 cells (HL60 versus TGR1 and KO+HMG cells) is listed as “more selective for HL60s than 6”.
